Plaque reduction and Virus rating data for two compounds are collected here from ChEMBL document CHEMBL1122187, “Synthesis and antiviral activity of certain carbamoylpyrrolopyrimidine and pyrazolopyrimidine nucleosides” (1982).

Holding throughout (type): functional, Chlorocebus sabaeus
In assay [1] the test system is Vero. Description: Percentage plaque reduction was determined against rift valley fever(RVF) virus in african green monkey kidney (vero,V) at a conc of 100-250 ug/mL.
Assay [2] relates to Vero. Description: Percentage plaque reduction was determined against rift valley fever(RVF) virus in african green monkey kidney (vero,V) at a conc of 25-100 ug/mL.
Assay [3] has as its system Vero. Description: Percentage plaque reduction was determined against Sandfly fever (SF) virus in african green monkey kidney (vero,V) at a conc of 100-250 ug/mL.
Assay [4] relates to Vero. Description: Percentage plaque reduction was determined against Sandfly fever (SF) virus in african green monkey kidney (vero,V) at a conc of 25-100 ug/mL.
The subject of assay [5] is Vero. Description: Percentage plaque reduction was determined against yellow fever(YF) virus in african green monkey kidney (vero,V); 61-90.
For assay [6], the system named is Vero. Description: In vitro antiviral activity against herpes simplex type 1 (HSV-1) virus was determined in african green monkey kidney (vero,V) expressed as virus rating. In short, it runs like this:
(§1)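 Cell monolayers (18 h) infected with 320 TCID50 of virus. Compound was added within 15–30 min at half-log dilutions from 1000 to 1 μg/mL. After 72 h at 37 °C in 5% CO2, CPE was scored 0–4 by microscopy. VR = sum of (virus control − treated) scores, halved at partially toxic levels, divided by 10 × test cups per drug level.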

Assay [7] deals with Vero. Description: Percentage plaque reduction was determined against rift valley fever(RVF) virus in african green monkey kidney (vero,V) at a conc of 250-500 ug/mL.
For assay [8], the system named is Vero. Description: Percentage plaque reduction was determined against Sandfly fever (SF) virus in african green monkey kidney (vero,V) at a conc of 250-500 ug/mL.
Assay [9] has as its system Vero. Description: Percentage plaque reduction was determined against Sandfly fever (SF) virus in african green monkey kidney (vero,V) at a conc of <25 ug/mL.
Assay [10] deals with Vero. Description: Percentage plaque reduction was determined against pichinde(PICH) virus in african green monkey kidney (vero,V). In short, it runs like this:
(§2)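 Infected Vero 24-well monolayers: virus adsorbed 1 h at 37 °C, then overlaid with agar holding dilutions of compound and incubated again at 37 °C with CO₂. Plaques were stained with crystal violet and counted. Inhibition was scored as % plaque reduction bands (10-30%, 31-60%, 61-90%), each tied to a drug concentration range.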

Assay [11] has as its system Vero. Description: Percentage plaque reduction was determined against rift valley fever(RVF) virus in african green monkey kidney (vero,V) at a conc of <25 ug/mL.
The subject of assay [12] is Vero. Description: Percentage plaque reduction was determined against venezuelan equine encephalitis (VEE) virus in african green monkey kidney (vero,V) at a conc of <25 ug/mL.
The subject of assay [13] is Vero. Description: In vitro antiviral activity against parainfluenza type 3(para 3) virus was determined in african green monkey kidney (vero,V) expressed as virus rating. In short, it runs like this: as §1
Assay [14] relates to Vero. Description: In vitro antiviral activity against vaccinia(VV) virus was determined in african green monkey kidney (vero,V) expressed as virus rating. In short, it runs like this: as §1
Assay [15] relates to Vero. Description: Percentage plaque reduction was determined against venezuelan equine encephalitis (VEE) virus in african green monkey kidney (vero,V) at a conc of 100-250 ug/mL.
Assay [16] relates to Vero. Description: Percentage plaque reduction was determined against venezuelan equine encephalitis (VEE) virus in african green monkey kidney (vero,V) at a conc of 25-100 ug/mL.
Assay [17] has as its system Vero. Description: Percentage plaque reduction was determined against venezuelan equine encephalitis (VEE) virus in african green monkey kidney (vero,V) at a conc of 250-500 ug/mL.
The subject of assay [18] is Vero. Description: Percentage plaque reduction was determined against pichinde(PICH) virus in african green monkey kidney (vero,V).Toxic level(32 ug/mL); 61-90. In short, it runs like this: as §2
The subject of assay [19] is Vero. Description: Percentage plaque reduction was determined against rift valley fever(RVF) virus in african green monkey kidney (vero,V) at a conc of 25-100 ug/mL. Toxic level(32 ug/mL); 61-90.
Assay [20] deals with Vero. Description: Percentage plaque reduction was determined against venezuelan equine encephalitis (VEE) virus in african green monkey kidney (vero,V) at a conc of 100-250 ug/mL. Toxic level(32 ug/mL).
In assay [21] the test system is Vero. Description: Percentage plaque reduction was determined against venezuelan equine encephalitis (VEE) virus in african green monkey kidney (vero,V) at a conc of 25-100 ug/mL. Toxic level(32 ug/mL).
Assay [22] deals with Vero. Description: Percentage plaque reduction was determined against Sandfly fever (SF) virus in african green monkey kidney (vero,V) at a conc of 250-500 ug/mL; 10-30.
Assay [23] concerns Vero. Description: In vitro antiviral activity against parainfluenza type 3(para 3) virus was determined in african green monkey kidney (vero,V) expressed as virus rating. Toxic level(32 ug/mL). In short, it runs like this:
as §1

For assay [24], the system named is Vero. Description: Percentage plaque reduction was determined against yellow fever(YF) virus in african green monkey kidney (vero,V).Toxic level(32 ug/mL); 61-90.
In assay [25] the test system is Vero. Description: Percentage plaque reduction was determined against venezuelan equine encephalitis (VEE) virus in african green monkey kidney (vero,V) at a conc of 250-500 ug/mL. Toxic level(32 ug/mL).
The test system of assay [26] is Vero. Description: Percentage plaque reduction was determined against venezuelan equine encephalitis (VEE) virus in african green monkey kidney (vero,V) at a conc of <25 ug/mL. Toxic level(32 ug/mL).
Assay [27] deals with Vero. Description: In vitro antiviral activity against herpes simplex type 1 (HSV-1) virus was determined in african green monkey kidney (vero,V) expressed as virus rating. Toxic level(32 ug/mL). In short, it runs like this:
as §1

On to `CSc1ncnc2c([C@@H]3O[C@H](COC(C)=O)[C@@H](OC(C)=O)[C@H]3OC(C)=O)n[nH]c12`, for which the Plaque reduction came out at 0% in the assay on Vero [1]; 0% in the assay with Vero [2]; 0% in the assay with Vero [3]; 0% with Vero [4]; 61% in the assay on Vero [5]; 0% in the assay on Vero [7]. Moreover, the Plaque reduction in the assay on Vero [8], in the assay on Vero [9], in the assay with Vero [10], with Vero [11], with Vero [12] and in the assay with Vero [15] was 0% throughout. The Plaque reduction in the assay with Vero [16] and in the assay on Vero [17] was 0% each time. Moreover, the Virus rating in the assay on Vero [6] was determined as 0.6; in the assay on Vero [13] it was 1; with Vero [14], 1.2.
Take `O=C1N=CN=C2C1C=CN2C1O[C@H](CO)[C@@H](O)[C@H]1O` (some centres not stated): the Plaque reduction with Vero [18] is 61%; in the assay with Vero [19], 61%; in the assay on Vero [20], 0%; in the assay on Vero [21], 0%; in the assay with Vero [22], 10%; in the assay with Vero [24], 61%. For the same compound, the Plaque reduction with Vero [25] and with Vero [26] was 0% in each case. Besides, the Virus rating in the assay with Vero [23] and in the assay with Vero [27] was 0 in each case.
